IDE cell activ: human IDE activators in live cells, primary screen, fluorescence polarization, HEK cells, FAbeta-B substrate. FAbeta-B cleavage; 0% vehicle, 100% cell-free pure enzyme wells. Insulin-degrading enzyme (Homo sapiens), P14735. 340,000 compounds, 0.073% hits. activation, % at 5.96 µM;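 active = activation above the mean of all tested compounds plus 3 SD, set per screening campaign, cut at about 17% in these data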
TPT1 inh: Candida albicans TPT1 enzyme inhibitors, primary screen, biochemical, fluorescence polarization. tRNA 2'-phosphotransferase TPT1 (Candida albicans SC5314). recombinant caTPT1, FP RNA substrate dephosphorylation. inhibition, % at 5 µM. 300,000 compounds, 0.81% hits;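 active = inhibition above the mean of all tested compounds plus 3 SD, set per screening campaign, cut at about 24% in these data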;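 also: plate controls were DMSO alone for no effect and ferristatin control at 100 nM for full effect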
proCasp7 act: procaspase-7 activators, primary screen, counter-screen for procaspase-3 activator project, biochemical, absorbance, HTS, human; activation, % at 8.5 µM; AID 463210, 2010; recombinant procaspase-7, Ac-DEVD-pNA absorbance 405 nm; D23A/D198A/D206A triple mutant, cannot self-cleave; scale: DMSO 0, 5 µM enzyme 100; Caspase-7 (Homo sapiens), P55210; 330,000 compounds, 0.093% hits;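 active = percent activation above the screen-wide mean plus 3 SD, cut at about 25% in these data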
Target sequence (P55210 whole entry D23A/D198A/D206A): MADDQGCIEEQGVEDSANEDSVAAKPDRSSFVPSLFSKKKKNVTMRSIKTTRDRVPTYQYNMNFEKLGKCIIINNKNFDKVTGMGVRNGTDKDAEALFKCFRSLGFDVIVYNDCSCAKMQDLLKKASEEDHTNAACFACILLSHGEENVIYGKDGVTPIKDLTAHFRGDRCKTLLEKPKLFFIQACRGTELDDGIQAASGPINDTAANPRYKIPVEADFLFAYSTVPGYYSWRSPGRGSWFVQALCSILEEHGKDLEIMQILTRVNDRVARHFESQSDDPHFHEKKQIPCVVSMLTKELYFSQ
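Assay system: Uncleavable procaspase-7 mutant enzyme; Input: 2 µM procaspase-7 mutant as dispensed; Also added: DEVD-pNA substrate; Medium: Zinc-free HEPES pH 7.4 with 300 mM NaCl, 0.01% Triton X-100; Timing: 1 h compound preincubation, 2 h substrate cleavage, 25 °C; Measured by: Epi-absorbance of released pNA at 405 nm, two timepoints.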
procasp3 activ: activators of human procaspase-3 D3A mutant, primary screen, biochemical, absorbance, PC-3 D3A mutant, single concentration; Caspase-3 (Homo sapiens), P42574; recombinant procaspase-3 D3A, Ac-DEVD-pNA absorbance 405 nm; activation, % at 8.5 µM; 330,000 compounds, 0.11% hits;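 active = activation above the mean of all tested compounds plus 3 SD, cut at about 21% in these data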;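 also: 0% = DMSO alone and 100% = DMSO wells spiked with extra 5 µM PC-3 D3A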
Target sequence (P42574 whole entry D9A/D28A/D175A): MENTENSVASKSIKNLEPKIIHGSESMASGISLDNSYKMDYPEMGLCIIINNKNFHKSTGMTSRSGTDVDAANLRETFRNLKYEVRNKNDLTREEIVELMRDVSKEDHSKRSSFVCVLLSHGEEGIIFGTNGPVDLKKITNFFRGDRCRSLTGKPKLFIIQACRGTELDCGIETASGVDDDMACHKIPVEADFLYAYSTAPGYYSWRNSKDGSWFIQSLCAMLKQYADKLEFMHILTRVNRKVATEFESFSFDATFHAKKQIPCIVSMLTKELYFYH
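Assay system: Autoprocessing-dead procaspase-3 D3A mutant enzyme; also added: Ac-DEVD-pNA; doses: one concentration, 8.5 µM nominal, 0.8% DMSO; times: 1 h compound preincubation, 2 h substrate hydrolysis at 25 °C; technique: 405 nm absorbance of p-nitroaniline, reads at 0 and 120 min; measure: % activation between DMSO and enzyme-spiked controls; repeats: single replicate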
IDE cell inh: human IDE inhibitors in live cells, primary screen, fluorescence polarization, HEK cells, FAbetaB substrate | 320,000 compounds, 0.41% hits | FAbetaB cleavage | Insulin-degrading enzyme (Homo sapiens), P14735 | inhibition, % at 5.59 µM | AID 434962, 2010;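 active = percent inhibition above the average of all tested compounds plus 3 SD, set per screening campaign, cut at about 16% in these data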;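 also: IDE supplied by intact live HEK cells; FP after avidin binding of uncleaved biotin substrate so inhibition keeps polarization high; 0% = DMSO wells and 100% = 60 µM reference IDE inhibitor Ii1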
* = called active by the depositor; / = no result shown. The list is not random: actives were taken first. Their share in the collection is about 1.2%.

SMILES	IDE cell activ	TPT1 inh	proCasp7 act	procasp3 activ	IDE cell inh
CCN(c1ccccc1)S(=O)(=O)c1ccc(N2CCN(c3ccc(OC)cc3)CC2)nc1	26*	/	-5	5	0
Cc1sc(-n2c(C)cc(/C=N/n3cnnc3)c2C)c(C#N)c1C	-2	-1	-11	-4	4
CC(OC(=O)c1cccc(-n2cnnn2)c1)c1nc2ccccc2c(=O)[nH]1 (stereo not drawn)	3	/	4	4	-3
Cc1sc2nc(CSc3ncn[nH]3)[nH]c(=O)c2c1C	3	1	-3	2	-1
Nc1ccc2cc3[nH]c4cc(N)ccc4c3nc2c1	53*	/	/	/	/
CCN1CCN(CCNC(=O)c2ccc(/C=C3/Sc4ccccc4N(Cc4cccc(Cl)c4)C3=O)cc2)CC1	38*	-1	-2	-8	6
Cc1ccc(CNC(=O)Cn2nnc(C(=O)Nc3cc(C)ccc3C)c2N)cc1	3	-1	-5	6	-6
Cc1ccc(/C=C2\SC(=S)N(Cc3ccccc3)C2=O)o1	-2	39*	0	-4	1
N=c1n(Cc2ccccc2)c2ccccc2n1CC(O)COc1ccc(Cl)cc1Cl (stereo not drawn)	20*	/	/	/	/
CC(=O)N1CCC(=O)Nc2ccc([N+](=O)[O-])cc21	20*	-3	14	0	9
COc1ccccc1CCNC(=O)CNC(=O)c1ccc2ccccc2c1	-2	-1	5	14	0
O=c1oc2ccccc2cc1-c1nc(-c2cccs2)cs1	-3	-52	-16	12	3
Cc1ccc(NC(=O)NNC(=O)C2CC(c3cccnc3)=NO2)cc1 (stereo not drawn)	-1	0	-13	9	6
Cc1cc(-c2ccc(N=Nc3c(S(=O)(=O)O)cc4cc(S(=O)(=O)O)cc(N)c4c3O)c(C)c2)ccc1N=Nc1c(S(=O)(=O)O)cc2cc(S(=O)(=O)O)cc(N)c2c1O	/	80*	-10	-6	5
CCN1CC2=C(OC(N)=C(C#N)C2c2ccccc2)/C(=C\c2ccccc2)C1 (stereo not drawn)	0	-4	0	-5	3
CC(C)(C)OC(=O)NCCCC1=CC2=CC(=O)C(C)(OC(=O)C3CCCC3)C(=O)C2=CO1 (stereo not drawn)	/	2	-14	-15	4
NC(=O)NC(=O)C(c1ccccc1)N1CCN(S(=O)(=O)Cc2ccccc2)CC1 (stereo not drawn)	2	/	-1	-2	2
N#CC1=C(N)SC(N)=C(C#N)C1CCc1ccccc1	-2	119*	-14	-11	2
CNc1ccc2c3c(cccc13)C(=O)N(C)C2=O	59*	-63	-6	-6	-32
COC(=O)C1=C(C)N(Cc2ccccc2)C(=NCc2cccc(C(F)(F)F)c2)N[C@H]1c1cccc(C(F)(F)F)c1	29*	/	5	4	5
C#CCOCCOCCOCCNc1nc(N2CCN(C(=O)CCCCCCCCCCNC(=O)[C@@H](CCSC)n3cc(CCO)nn3)CC2)nc(N2CCN(C(=O)CCCCCCCCCCNC(=O)[C@H]([C@@H](C)CC)n3cc(CCCCN=C(N)N)nn3)CC2)n1	46*	-4	8	-4	5
O=C(CSC1=NNC(c2ccccn2)S1)Nc1ccccc1 (stereo not drawn)	-3	-2	-35	-41	25*
COc1ccc(N=C2NC(=O)S/C2=C\c2ccc(N(C)C)cc2)cc1	-25	7	-16	6	30*
Cc1cc(C)cc(OCC(=O)OCC(=O)NC2CC2)c1	3	/	-1	2	4
COC(=O)C1=C(C)N(Cc2ccccc2)C(=NCc2cccc(C(F)(F)F)c2)N[C@H]1c1cccc(F)c1	24*	-1	2	0	-2
SMILES	IDE cell activ	TPT1 inh	proCasp7 act	procasp3 activ	IDE cell inh
COc1ccc(C(=O)c2sc3nc(C)cc(-c4cccs4)c3c2N)cc1	-6	/	/	/	/
O=C(Nc1c2c(nn1-c1ccc([N+](=O)[O-])cc1)CS(=O)(=O)C2)c1ccco1	1	-3	-2	-6	6
COc1cc(OC)c(-c2c3cc(O)c(=O)cc-3oc3cc(O)c(O)cc23)cc1OC	41*	5	-9	-6	-55
Cc1cc(C)c(C(=O)NNC(=O)c2cccnc2)c(C)c1	-2	-6	2	-1	-1
O=C(CN1CCN(CN2C(=O)NC3(CCCCCC3)C2=O)CC1)Nc1ccc(F)cc1	19*	/	3	6	-2
CCCCCc1ccc(C2=NNC(=O)CC2)cc1	4	2	-4	0	1
COc1ccc(C)cc1NC(=O)CSc1nnc2ccc(-c3ccncc3)nn12	-2	0	3	-4	6
CC(C)(C)OC(=O)N1CSC[C@H]1C(=O)NC[C@H](CC(=O)O)c1ccc(Cl)cc1	2	-1	6	4	-3
CCCOC(=O)c1cc(-c2ccc(/C=C3/C(=O)N(C)C(=O)C(C#N)=C3C)o2)ccc1Cl	4	24*	-18	-4	8
CCc1cccc(Nc2cnn(C34C[C@@H]5C[C@@H](CC(CC(=O)O)(C5)C3)C4)c(=O)c2Cl)c1	-22	2	7	2	21*
CC(=O)N1CC[n+]2c(-c3ccc(Cl)cc3Cl)csc21	-6	-6	-21	-26	17*
Nc1nc2n(n1)C(=O)CC(c1ccccc1)N2 (stereo not drawn)	-2	-3	6	6	2
O=C1CC2(CCCC2)CC(=O)N1c1ccccc1	30*	0	5	-2	-1
CCOc1cc(/C=N/Nc2cc(C)nc(-n3nc(C)cc3C)n2)ccc1O	22*	-1	-2	1	0
CC(=O)N/C(=C\c1ccccc1)C(=O)OCC(=O)NC(=O)c1ccccc1	4	0	0	6	-1
COC(=O)c1ccc(/C(O)=C(\C#N)c2nc3ccccc3s2)cc1	2	3	-8	-5	7
O=C(O)c1ccccc1N=Nc1ccc(O)cc1	20*	-24	-1	-8	-14
CN(C)c1ccc([C@@H]2[C@@H]([N+](=O)[O-])[C@H]3C=Cc4ccccc4N3[C@H]2C(=O)c2ccc(Cl)cc2)cc1	-15	82*	-17	-6	7
N[C@@H](C(=O)N[C@@H]1C(=O)N2C(C(=O)O)=C(Cl)CS[C@H]12)c1ccccc1	2	-4	-2	0	2
COc1cccc(N2CCN(c3ncnc4c3[nH]c3ccccc34)CC2C)c1 (stereo not drawn)	/	0	7	-7	25*
O=C(/C=C\c1ccc2c(c1)OCO2)Nc1c2c(nn1-c1ccc(Cl)cc1)CSC2	-5	0	2	3	-1
CC(C)(C)NCC(=O)N/N=C/c1ccc(OCc2ccccc2)cc1	-11	1	2	2	16*

Source: PubChem BioAssay (The Scripps Research Institute Molecular Screening Center)
